Results on 25 compounds are retold here after ChEMBL document CHEMBL3588853, “Synthesis, biological evaluation, and molecular docking studies of novel 1-benzene acyl-2-(1-methylindol-3-yl)-benzimidazole derivatives as potential tubulin polymerization inhibitors” (Eur J Med Chem, 2015).

For orientation: inhibition means the share of the control response that was lost under treatment. The low end stands for a weak effect, the high end for a strong effect. One may read the GI50 as the concentration giving 50% growth inhibition. By IC50 is commonly meant the midpoint of a concentration-inhibition curve. The low end stands for greater potency, the high end for weaker potency.

One assay deals with Tubulin (Bos taurus) (UniProt Q6B856+Q862F3). The note with it: at 5 µM.
The next assay has as its system A549. Nature of the assay: Growth inhibition of human A549 cells assessed as inhibition of cell proliferation after 24 hrs by MTT assay. The format is functional. The note with it: A549, 24 h. The essentials: (§1)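 Cells seeded at (1–5) × 10^3 per well and grown 12 h at 37 °C. Compounds added at increasing concentrations in medium with 10% FBS for 24 h. MTT dye then added, followed by 3–4 h at 37 °C. Medium discarded, formazan dissolved in DMSO and plate read. GI50 calculated relative to DMSO-treated control wells.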
On the technique in general: Tetrazolium dyes change colour on reduction, which living cells bring about.

Another assay relates to MCF7. Nature of the assay: Growth inhibition of human MCF7 cells assessed as inhibition of cell proliferation after 24 hrs by MTT assay. It counts as functional. Particulars: MCF7, 24 h. In outline:
as §1

The next assay has as its system HepG2. Nature of the assay: Growth inhibition of human HepG2 cells assessed as inhibition of cell proliferation after 24 hrs by MTT assay. The note with it: HepG2, 24 h. The format is functional. In outline:
as §1

The target in a further assay is Tubulin (Bos taurus, UniProt Q6B856+Q862F3). Nature of the assay: Inhibition of bovine brain tubulin polymerization extent after 20 mins by turbidimetrically.
Tubulin, sequence (Q6B856 whole entry): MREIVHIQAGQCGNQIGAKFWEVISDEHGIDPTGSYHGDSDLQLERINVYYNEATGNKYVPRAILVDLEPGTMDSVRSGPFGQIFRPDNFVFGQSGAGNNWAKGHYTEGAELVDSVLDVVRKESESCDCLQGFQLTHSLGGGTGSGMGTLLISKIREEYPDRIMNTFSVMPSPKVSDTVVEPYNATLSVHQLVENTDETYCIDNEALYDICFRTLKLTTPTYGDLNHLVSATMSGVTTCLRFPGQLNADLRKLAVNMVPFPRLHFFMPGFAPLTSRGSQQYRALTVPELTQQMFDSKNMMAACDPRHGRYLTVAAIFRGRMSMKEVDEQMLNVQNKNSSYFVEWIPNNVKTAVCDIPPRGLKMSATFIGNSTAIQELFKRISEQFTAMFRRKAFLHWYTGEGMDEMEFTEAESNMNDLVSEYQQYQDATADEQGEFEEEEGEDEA
Tubulin, sequence (Q862F3 whole entry): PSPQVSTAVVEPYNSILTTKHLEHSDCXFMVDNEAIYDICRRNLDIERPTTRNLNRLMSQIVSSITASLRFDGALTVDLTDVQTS

`COc1cc(C(=O)n2c(-c3cn(C)c4ccc(Br)cc34)nc3ccccc32)cc(OC)c1OC`: the inhibition against Tubulin (Bos taurus) was 91%. The values for the GI50 in the assay on A549, in the assay on MCF7 and in the assay on HepG2 were 3 µM, 9.7 µM and 8.2 µM, respectively. Further, at Tubulin, the midpoint of inhibition, the IC50, lay at 2 µM.

`Cn1cc(-c2nc3ccccc3n2C(=O)c2cccc(Br)c2)c2ccccc21` came in with an inhibition at Tubulin (Bos taurus) of 52%. In addition, the GI50 in the assay on A549 was determined as 34.2 µM; in the assay with MCF7 it was 63.4 µM; with HepG2, 61.4 µM. Also, inhibition against Tubulin was half-maximal at 35.2 µM (IC50).

Regarding `COc1ccc2c(c1)c(-c1nc3ccccc3n1C(=O)c1ccccc1Br)cn2C`, the inhibition against Tubulin (Bos taurus) turned out to be 55%. The results for the GI50 in the assay on A549, with MCF7 and in the assay on HepG2 were 29.5 µM, 55.8 µM and 54.2 µM, respectively. At Tubulin, this compound had an IC50 of 32.3 µM.

In turn, `COc1ccc(/C=C\c2cc(OC)c(OC)c(OC)c2)cc1O` [COMBRETASTATIN A4] came in with an inhibition on Tubulin (Bos taurus) of 93%. The GI50 came to 2.8 µM in the assay on A549, 9.4 µM in the assay with MCF7 and 7.4 µM with HepG2.

Take `COc1ccc(C(=O)n2c(-c3cn(C)c4ccc(Br)cc34)nc3ccccc32)cc1OC`: the inhibition against Tubulin (Bos taurus) was 85%. Further, the GI50 with A549 amounted to 3.4 µM; in the assay with MCF7, 11.3 µM; with HepG2, 9.7 µM. The same compound registered an IC50 at Tubulin of 2.4 µM.

Compound `COc1ccc2c(c1)c(-c1nc3ccccc3n1C(=O)c1cccc(Br)c1)cn2C` came in with an inhibition against Tubulin (Bos taurus) of 57%. Also, the figures for the GI50 in the assay with A549, in the assay on MCF7 and in the assay on HepG2 were 24.8 µM, 52.7 µM and 51.3 µM, respectively. This compound displayed an IC50 on Tubulin of 29.2 µM.

At Tubulin (Bos taurus), `Cn1cc(-c2nc3ccccc3n2C(=O)c2ccccc2Br)c2cc(Br)ccc21` yielded an inhibition of 48%. Moreover, the GI50 with A549 was 46.7 µM; in the assay on MCF7, 73.6 µM; in the assay on HepG2, 72.1 µM. In addition, at Tubulin, the IC50 turned out to be 45.6 µM.

Compound `COc1cc(C(=O)n2c(-c3cn(C)c4ccccc34)nc3ccccc32)cc(OC)c1OC` came in with an inhibition against Tubulin (Bos taurus) of 95%. Further, the GI50 in the assay with A549 turned out to be 2.6 µM; with MCF7, 5.4 µM; in the assay with HepG2, 4.3 µM. This compound registered an IC50 at Tubulin of 1.6 µM.

The compound `COc1ccccc1C(=O)n1c(-c2cn(C)c3ccccc23)nc2ccccc21` gave an inhibition against Tubulin (Bos taurus) of 70%. In addition, the GI50 stood at 12.3 µM in the assay with A549, 32.1 µM in the assay with MCF7 and 31.8 µM in the assay on HepG2. Also, 15.9 µM corresponded to half-maximal inhibition at Tubulin (IC50).

Take `COc1ccc(C(=O)n2c(-c3cn(C)c4ccc(OC)cc34)nc3ccccc32)cc1`: the inhibition at Tubulin (Bos taurus) stood at 82%. Besides, the figures for the GI50 with A549, in the assay on MCF7 and in the assay with HepG2 were 4.9 µM, 14.8 µM and 12.8 µM, respectively. On Tubulin, this compound gave an IC50 of 3.5 µM.

The compound `COc1ccccc1C(=O)n1c(-c2cn(C)c3ccc(Br)cc23)nc2ccccc21` showed an inhibition on Tubulin (Bos taurus) of 68%. Besides, the GI50 in the assay on A549 was 12.8 µM; in the assay with MCF7, 36.2 µM; with HepG2, 34.6 µM. The compound also gave an IC50 on Tubulin of 17.3 µM.

Regarding `COc1cccc(C(=O)n2c(-c3cn(C)c4ccc(OC)cc34)nc3ccccc32)c1`, the inhibition against Tubulin (Bos taurus) was 84%. Further, the GI50 in the assay on A549 was 4.6 µM; in the assay on MCF7, 14.6 µM; with HepG2, 11.7 µM. Further, 3.3 µM corresponded to half-maximal inhibition against Tubulin (IC50).

In the case of `COc1cc2c(c(OC)c1OC)-c1ccc(OC)c(=O)cc1[C@@H](NC(C)=O)CC2` [COLCHICINE], the GI50 in the assay with A549 amounted to 4.4 µM; with MCF7, 13.5 µM; with HepG2, 10.5 µM.

On Tubulin (Bos taurus), `Cn1cc(-c2nc3ccccc3n2C(=O)c2ccccc2)c2cc(Br)ccc21` returned an inhibition of 60%. For the same compound, the GI50 with A549 is 23.1 µM; in the assay on MCF7, 50.3 µM; in the assay on HepG2, 48.1 µM. On Tubulin, this compound showed an IC50 of 25.3 µM.

For the compound `COc1ccc2c(c1)c(-c1nc3ccccc3n1C(=O)c1ccc(OC)c(OC)c1)cn2C`, at Tubulin (Bos taurus), the inhibition is 94%. In addition, the GI50 was found to be 2.7 µM in the assay with A549, 6.3 µM in the assay on MCF7 and 5.1 µM with HepG2. The same compound came in with an IC50 against Tubulin of 1.7 µM.

`COc1cccc(C(=O)n2c(-c3cn(C)c4ccc(Br)cc34)nc3ccccc32)c1` yielded an inhibition on Tubulin (Bos taurus) of 78%. The GI50 stood at 10.8 µM with A549, 18.2 µM in the assay on MCF7 and 17.8 µM in the assay with HepG2. This compound also gave an IC50 against Tubulin of 5.7 µM.

As for `COc1ccc(C(=O)n2c(-c3cn(C)c4ccc(Br)cc34)nc3ccccc32)cc1`, the inhibition at Tubulin (Bos taurus) was 75%. The GI50 in the assay with A549 came to 11.3 µM; with MCF7, 19.2 µM; with HepG2 it was 18.9 µM. Besides, the IC50 against Tubulin turned out to be 6.3 µM.

`COc1ccc(C(=O)n2c(-c3cn(C)c4ccccc34)nc3ccccc32)cc1OC` gave an inhibition against Tubulin (Bos taurus) of 87%. Further, the GI50 in the assay on A549 is 3.1 µM; in the assay with MCF7 it was 10.2 µM; in the assay on HepG2, 8.4 µM. This compound also yielded an IC50 against Tubulin of 2.1 µM.

Compound `Cn1cc(-c2nc3ccccc3n2C(=O)c2cccc(Br)c2)c2cc(Br)ccc21` gave an inhibition against Tubulin (Bos taurus) of 51%. Also, the GI50 was 38.5 µM in the assay with A549, 68.2 µM with MCF7 and 67.3 µM in the assay with HepG2. For the same compound, the half-inhibitory concentration (IC50) at Tubulin was found to be 39.7 µM.

On Tubulin (Bos taurus), `Cn1cc(-c2nc3ccccc3n2C(=O)c2ccccc2Br)c2ccccc21` registered an inhibition of 50%. Besides, the GI50 in the assay on A549 turned out to be 43.2 µM; in the assay on MCF7 it was 70.1 µM; with HepG2, 68.2 µM. For the same compound, the IC50 against Tubulin stood at 42.9 µM.

Compound `Cn1cc(-c2nc3ccccc3n2C(=O)c2ccccc2)c2ccccc21` gave an inhibition against Tubulin (Bos taurus) of 61%. The GI50 with A549 worked out at 19.6 µM; with MCF7, 43.7 µM; with HepG2, 42.3 µM. For the same compound, the half-maximal inhibitory concentration (IC50) against Tubulin turned out to be 23.8 µM.

Compound `COc1ccc(C(=O)n2c(-c3cn(C)c4ccccc34)nc3ccccc32)cc1` showed an inhibition against Tubulin (Bos taurus) of 80%. Besides, the GI50 in the assay with A549 is 10.4 µM; in the assay with MCF7, 16.3 µM; with HepG2 it was 15.2 µM. Further, on Tubulin, the IC50 worked out at 4.6 µM.

The compound `COc1cccc(C(=O)n2c(-c3cn(C)c4ccccc34)nc3ccccc32)c1` came in with an inhibition against Tubulin (Bos taurus) of 81%. Moreover, the GI50 in the assay with A549 is 10.2 µM; in the assay on MCF7, 15.7 µM; with HepG2, 13.6 µM. This compound registered an IC50 against Tubulin of 4.4 µM.

At Tubulin (Bos taurus), `COc1ccc2c(c1)c(-c1nc3ccccc3n1C(=O)c1ccccc1)cn2C` yielded an inhibition of 64%. In addition, the GI50 with A549 stood at 16.7 µM; with MCF7, 38.4 µM; in the assay with HepG2, 37.9 µM. The compound also came in with an IC50 against Tubulin of 19.6 µM.

With `COc1ccc2c(c1)c(-c1nc3ccccc3n1C(=O)c1ccccc1OC)cn2C`, the inhibition on Tubulin (Bos taurus) worked out at 73%. Moreover, the GI50 with A549 worked out at 11.9 µM; with MCF7, 23.9 µM; in the assay on HepG2 it was 23.6 µM. Further, at Tubulin, half-maximal inhibition (IC50) required 8.4 µM.
